Results taken from ChEMBL document CHEMBL1129982, “Structure-activity relationships in a series of orally active gamma-hydroxy butenolide endothelin antagonists” (J Med Chem, 1997).

Key:
Endothelin-1 receptor = molecular target: T1, Endothelin-1 receptor (Homo sapiens, UniProt P25101); experiment: Binding affinity against human cloned endothelin A receptor expressed in LTK-cells; assay type: cell-based
T1 sequence (P25101 whole entry): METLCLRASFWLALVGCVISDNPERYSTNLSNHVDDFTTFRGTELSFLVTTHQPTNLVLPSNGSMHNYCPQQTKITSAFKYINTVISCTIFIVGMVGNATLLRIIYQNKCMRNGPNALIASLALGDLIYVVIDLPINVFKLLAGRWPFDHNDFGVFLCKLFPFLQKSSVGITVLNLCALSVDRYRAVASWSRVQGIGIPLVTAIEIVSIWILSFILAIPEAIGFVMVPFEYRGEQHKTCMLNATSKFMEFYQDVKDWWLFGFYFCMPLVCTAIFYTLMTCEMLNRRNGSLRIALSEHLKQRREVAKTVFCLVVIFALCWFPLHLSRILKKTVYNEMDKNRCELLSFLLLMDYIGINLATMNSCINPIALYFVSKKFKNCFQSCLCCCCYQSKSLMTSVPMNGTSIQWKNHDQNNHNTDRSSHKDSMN
Method in brief: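 Radioligand binding to cloned human ETA (Ltk⁻ cells) and ETB (CHO-K1 cells) receptors. Selectivity expressed as ETB IC50/ETA IC50.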

[1] = molecular target: T2, Endothelin receptor type B (Homo sapiens, UniProt P24530); experiment: Binding affinity against human cloned Endothelin B receptor expressed in CHO-K1 cells; assay type: cell-based
T2 sequence (P24530 whole entry): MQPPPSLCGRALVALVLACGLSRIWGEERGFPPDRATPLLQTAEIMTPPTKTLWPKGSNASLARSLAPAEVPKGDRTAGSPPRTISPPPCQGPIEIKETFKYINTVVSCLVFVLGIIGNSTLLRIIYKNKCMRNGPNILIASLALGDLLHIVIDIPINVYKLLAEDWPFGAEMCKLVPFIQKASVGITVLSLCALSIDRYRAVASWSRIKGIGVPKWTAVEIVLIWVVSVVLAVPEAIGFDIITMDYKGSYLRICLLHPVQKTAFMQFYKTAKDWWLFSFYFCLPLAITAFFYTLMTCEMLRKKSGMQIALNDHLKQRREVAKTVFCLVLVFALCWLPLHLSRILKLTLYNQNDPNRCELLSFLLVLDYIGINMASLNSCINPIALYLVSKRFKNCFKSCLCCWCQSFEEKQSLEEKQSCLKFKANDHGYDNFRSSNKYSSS
Method in brief: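 Radioligand binding to cloned human ETA (Ltk⁻ cells) and ETB (CHO-K1 cells) receptors. […] Selectivity expressed as ETB IC50/ETA IC50.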

Row | IC50 (Endothelin-1 receptor) [µM] | IC50 [1] [µM] | SMILES
1 | 16 | 10 | COc1ccc(C2(O)OC(=O)C(c3ccc4c(c3)OCO4)=C2Cc2cccc3c2CCc2ccccc2C3=O)cc1 (stereo not given)
2 | 0.04 | > 2.5 | COc1ccc(C2(O)OC(=O)C(c3ccc4c(c3)OCO4)=C2Cc2cccnc2)cc1 (stereo not given)
3 | 0.0012 |  | COc1ccc(C2(O)OC(=O)C(c3ccc4c(c3)OCO4)=C2Cc2ccc(NC(C)=O)cc2)cc1 (stereo not given)
4 | 0.0067 | 0.64 | COc1ccc(C2(O)OC(=O)C(c3cc(OC)c4c(c3)OCO4)=C2Cc2ccccc2)cc1 (stereo not given)
5 | 0.15 | > 2.5 | COc1ccc(C2(O)OC(=O)C(c3ccc4c(c3)OCO4)=C2Cc2ccc(Cl)c(Cl)c2)cc1 (stereo not given)
6 | 0.01 | 3.2 | COc1ccc(C2(O)OC(=O)C(c3ccc4c(c3)OCO4)=C2Cc2nccc3ccccc23)cc1 (stereo not given)
7 | 0.07 |  | COc1ccc(C2(O)OC(=O)C(c3ccc(OC)c(OC)c3)=C2Cc2ccccc2)cc1 (stereo not given)
8 | 0.012 |  | COc1ccc(C2(O)OC(=O)C(c3ccc4c(c3)OCO4)=C2Cc2ccccc2)cc1C (stereo not given)
9 | 0.0075 | 1.6 | COc1ccc(C2(O)OC(=O)C(c3ccc4c(c3)OCO4)=C2Cc2ccc3c(c2)OCCO3)cc1 (stereo not given)
10 | 0.0085 |  | COC(=O)c1cccc(CC2=C(c3ccc4c(c3)OCO4)C(=O)OC2(O)c2ccc(OC)cc2)c1 (stereo not given)
11 | 0.016 |  | COc1ccc(C2(O)OC(=O)C(c3ccc4c(c3)OCO4)=C2Cc2ccc3c(c2)OCO3)cc1 (stereo not given)
12 | 0.0018 |  | COc1ccc(C2(O)OC(=O)C(c3ccc4c(c3)OCO4)=C2Cc2cc(OC)c(OC)cc2OC)cc1 (stereo not given)
13 | 0.011 |  | COc1ccc(C2(O)OC(=O)C(c3ccc4c(c3)OCO4)=C2Cc2cccc(OC)c2OC)cc1 (stereo not given)
14 | 0.011 |  | COC(=O)c1ccc(CC2=C(c3ccc4c(c3)OCO4)C(=O)OC2(O)c2ccc(OC)cc2)cc1 (stereo not given)
15 | 0.32 |  | CCC1=C(c2ccc3c(c2)OCO3)C(=O)OC1(O)c1ccc(OC)cc1 (stereo not given)
16 | 0.019 |  | O=C1OC(O)(c2ccc3c(c2)OCO3)C(Cc2ccccc2)=C1c1ccc2c(c1)OCO2 (stereo not given)
17 | 0.035 |  | COc1ccc(C2(O)OC(=O)C(c3ccc4c(c3)OCO4)=C2CC2CCCCCC2)cc1 (stereo not given)

The remaining lines, values behind:

Row | SMILES | IC50 (Endothelin-1 receptor) [µM] | IC50 [1] [µM]
18 | COc1ccc(C2(O)OC(=O)C(c3ccc4c(c3)OCO4)=C2Cc2cccc(C(F)(F)F)c2)cc1 (stereo not given) | 0.043 | > 2.5
19 | COc1ccc(C2(OC)OC(=O)C(c3ccc4c(c3)OCO4)=C2Cc2ccccc2)cc1 (stereo not given) | 0.3 | > 25
20 | COc1ccc(C2(O)OC(=O)C(c3ccc4c(c3)OCO4)=C2Cc2cc(OC)c3c(c2)OCO3)cc1 (stereo not given) | 0.014 | 16
21 | COc1ccc(C2(O)OC(=O)C(c3ccc4c(c3)OCO4)=C2Cc2ccc(N(C)C)cc2)cc1 (stereo not given) | 0.028 | 1.8
22 | COc1ccccc1C1(O)OC(=O)C(c2ccc3c(c2)OCO3)=C1Cc1ccccc1 (stereo not given) | 0.48 | > 2.5
23 | COc1ccc(C2(O)OC(=O)C(c3ccc4c(c3)OCO4)=C2Cc2ccc(C)cc2)cc1 (stereo not given) |  | > 2.5
24 | COc1ccc(C2(O)OC(=O)C(c3ccc4c(c3)OCO4)=C2Cc2cc(OC)cc(OC)c2)cc1 (stereo not given) | 0.0017 | 
25 | COc1ccc(C2OC(=O)C(c3ccc4c(c3)OCO4)=C2Cc2cc(OC)c(OC)c(OC)c2)cc1 (stereo not given) |  | > 25
26 | COc1ccc(C2(O)OC(=O)C(c3ccc4c(c3)OCO4)=C2Cc2ccc(-c3ccccc3)cc2)cc1 (stereo not given) | 0.2 | 
27 | COc1ccc(C2(O)OC(=O)C(c3ccc(OC)cc3OC)=C2Cc2ccccc2)cc1 (stereo not given) | 0.3 | 
28 | COc1ccc(CC2=C(c3ccc(C)cc3)C(=O)OC2(O)c2ccc(OC)cc2)cc1 (stereo not given) |  | > 2.5
29 | COc1ccc(CC2=C(c3ccc(OC)cc3)C(=O)OC2(O)c2ccc(OC)cc2)cc1 (stereo not given) |  | 9
30 | COc1ccc(C2(O)OC(=O)C(c3ccc4c(c3)OCO4)=C2Cc2ccc(OC)c(C)c2)cc1 (stereo not given) |  | 1.14
31 | COc1ccc(C2(O)OC(=O)C(c3ccc4c(c3)OCO4)=C2Cc2cc(OC)ccc2OC)cc1 (stereo not given) | 0.0021 | 
32 | COc1ccc(C2(O)OC(=O)C(c3ccc4c(c3)OCO4)=C2Cc2ccc(OC)c(OC)c2)cc1 (stereo not given) | 0.0014 | 
33 | COc1ccc(C2(O)OC(=O)C(c3cc(OC)c4c(c3)OCO4)=C2Cc2cc(OC)c(OC)c(OC)c2)cc1C (stereo not given) |  | 0.18
34 | O=C1OC(O)(c2ccc(OCc3ccccc3)cc2)C(Cc2ccccc2)=C1c1ccc2c(c1)OCO2 (stereo not given) | 0.95 | 
